Data reported in ChEMBL document CHEMBL3259621, “Novel merosesquiterpene exerts a potent antitumor activity against breast cancer cells in vitro and in vivo” (Eur J Med Chem, 2014).
pIC50: −log10 of the molar value. The source made the active and inactive calls. No cut-off for these calls is given here.

How the values were obtained:
MCF7 [1] = assay: Induction of apoptosis in human MCF7 cells assessed as increase in E-cadherin expression at 1 to 2 uM after 48 hrs by FACS analysis; format: functional, cell-based
How it was run: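 MCF-7 seeded at 5 × 10⁴/cm² and treated at 24 h with 1 or 2 µM compound for 48 h. Labelled with fluorochrome-conjugated anti-E-cadherin or anti-β-catenin antibody for 30 min at 4 °C in the dark, washed in PBS. Mean fluorescence intensity measured by FACScan flow cytometry.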

SW480 = assay: Cytotoxicity against human SW480 cells after 3 days by SRB assay; format: functional, cell-based; conditions: SW480, 72 h
How it was run: (§1)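 Cells seeded at 5 × 10³ cells/cm² in quadruplicate and, after 24 h, treated with increasing concentrations for 3 days. Compounds diluted from DMSO stock, final DMSO <0.1% v/v. Cells were fixed with cold 10% TCA, stained with 0.4% sulforhodamine B in 1% acetic acid, and dye solubilised in 10 mM Tris-base pH 10.5. OD read at 492 nm. IC50 obtained by linear interpolation on a semi-log dose-response curve.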

MCF7 [2] = assay: Induction of apoptosis in human MCF7 cells assessed as increase in total p53 expression level at 2 uM after 4 to 24 hrs by Western blotting analysis relative to control; format: functional, cell-based
How it was run: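 MCF-7 seeded at 5 × 10⁴/cm² and exposed at 24 h to 2 µM compound for 0, 4, 8, 16 and 24 h. Lysates separated on 12% SDS gels, transferred to nitrocellulose, blocked in 5% milk. Primary antibodies applied overnight at 4 °C, then secondary 1 h at room temperature. Detection by ECL chemiluminescence with β-actin as loading reference.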

[3] = Therapeutic index, ratio of IC50 for human CCD-18Co cells to IC50 for human HT-29 cells; format: cell-based; conditions: CCD-18Co cells versus HT-29 cells, read-out: Ratio IC50
[4] = Cytotoxicity against human MCF10A cells after 3 days by SRB assay; format: cell-based; conditions: MCF-10A, 72 h; how it was run: as §1
MCF7 [5] = assay: Cytotoxicity against human MCF7 cells at 1 to 3 uM after 3 days by SRB assay in presence of NAC; format: functional, cell-based
How it was run: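 MCF-7 seeded at high density (5 × 10⁴/cm²) and treated at 24 h with compound for 3 days, with or without 20 mM NAC. Viable cells quantified by sulforhodamine B staining, OD 492 nm. Viability reduction expressed versus untreated controls.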

MCF7 [6] = assay: Induction of apoptosis in human MCF7 cells assessed as early apoptotic cells at 2 uM after 48 hrs by annexin V staining-based flow cytometry (reference value: 0.205 %); format: functional

Structure (SMILES): C=C1CC[C@@H]2[C@](C)(CCC[C@]2(C)C(=O)OC)[C@H]1Cc1c(C)ccc2c1C(=O)C=CC2=O
- Activity (MCF7 [1]): Active
- pIC50 (SW480): 6.04
- Activity (MCF7 [2]): Active
- selectivity ratio [3]: 0.17
- pIC50 [4]: 5.50
- Activity (MCF7 [5]): inactive
- Activity (MCF7 [6]): 12.5%
